Measured values: ChEMBL document CHEMBL4138097, “Investigation of pyrazolo-sulfonamides as putative small molecule oxytocin receptor agonists” (Eur J Med Chem, 2017)
Active and inactive are the calls of the source. The calls are words filed in the database; no cut-off is given here. Where a SMILES comes first, the peptide text is derived from it. Bridges are numbered along the chain shown (N, C = ends). [ ]: non-standard residue; d: D form. Orn = NCCC[C@H](N)C(=O)O; Mpa = O=C(O)CCS

Experiments:
[1] = target: T1, Vasopressin V1a receptor (Homo sapiens, UniProt P37288); experiment: (§1) Antagonist activity at human vasopressin 1a receptor expressed in HEK293 cell membranes assessed as inhibition of AVP-induced increase in Ca2+ flux by measuring intracellular calcium level at 10 uM preincubated for 5 mins followed by AVP addition measured after 5 mins for every 2 secs by Ca5 dye based FLIPR assay (reference value: 5.2 +/- 0.2%); format: functional
In short: (§2)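 HEK cells were pre-incubated 5 min with compound (10 μM) or vehicle (0.1% DMSO). Agonist was then added: OT for hOTR, AVP for hV1aR. Peak Ca5 fluorescence was taken as fold-change over baseline. A 4-parameter fit gave pEC50 and Max. Run in duplicate with 5-6 independent replicates, mean ± S.E.M.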
Target sequence in this assay (P37288 whole entry, looked up): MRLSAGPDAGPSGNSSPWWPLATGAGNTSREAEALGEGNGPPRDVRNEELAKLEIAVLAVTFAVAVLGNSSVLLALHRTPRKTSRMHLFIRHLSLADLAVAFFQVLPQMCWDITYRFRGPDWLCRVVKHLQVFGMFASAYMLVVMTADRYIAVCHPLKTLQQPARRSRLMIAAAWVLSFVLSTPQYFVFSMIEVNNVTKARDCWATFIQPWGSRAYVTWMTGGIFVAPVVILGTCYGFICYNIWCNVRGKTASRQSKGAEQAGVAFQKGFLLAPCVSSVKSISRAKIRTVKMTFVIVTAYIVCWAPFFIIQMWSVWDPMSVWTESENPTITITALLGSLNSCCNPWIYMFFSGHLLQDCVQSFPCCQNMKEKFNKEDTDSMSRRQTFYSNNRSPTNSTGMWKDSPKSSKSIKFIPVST

[2] = target: T1, Vasopressin V1a receptor; experiment: Antagonist activity at human vasopressin 1a receptor expressed in CHO cell membranes assessed as inhibition of AVP-induced IP1 accumulation by measuring IP1 level at 10 uM measured after 1 hr by fluorescence assay relative to control; format: functional, cell-based; parameters: scale not given: the % may be the effect or the level left
Target sequence in this assay (P37288 whole entry, looked up): as above

[3] = target: T1, Vasopressin V1a receptor; experiment: Agonist activity at human vasopressin 1a receptor expressed in HEK293 cell membranes assessed as induction of IP1 accumulation at 0.1 to 10 uM measured after 1 hr by fluorescence assay; format: functional, cell-based
In short: (§3)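 IP1 accumulation in HEK or stably transfected CHO cells expressing hOTR or hV1aR. Compounds tested alone at 100 nM and 10 μM against vehicle (basal). Reference agonist was OT 10 nM at hOTR or AVP 10 nM at hV1aR. Non-transfected HEK cells given OT served as a specificity check. Mean ± S.E.M.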
Target sequence in this assay (P37288 whole entry, looked up): as above

[4] = target: T1, Vasopressin V1a receptor; experiment: Agonist activity at human vasopressin 1a receptor expressed in HEK293 cell membranes assessed as increase in Ca2+ flux at 0.1 to 10 uM measured after 5 mins for every 2 secs by Ca5 dye based FLIPR assay; format: functional
In short: (§4)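 Intracellular Ca2+ read by FLIPR with Ca5 dye in HEK or stably transfected CHO cells expressing hOTR or hV1aR. Compounds added alone at 100 nM and 10 μM. Response taken as the change in fluorescence.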
Target sequence in this assay (P37288 whole entry, looked up): as above

[5] = target: T1, Vasopressin V1a receptor; experiment: Antagonist activity at human vasopressin 1a receptor expressed in CHO cell membranes assessed as inhibition of AVP-induced IP1 accumulation by measuring IP1 level measured after 1 hr by fluorescence assay; format: functional, cell-based
Target sequence in this assay (P37288 whole entry): as the sequence (P37288 whole entry, looked up) above

[6] = target: T2, Oxytocin receptor (Homo sapiens) (UniProt P30559); experiment: Antagonist activity at human OTR expressed in HEK293 cell membranes assessed as inhibition of OT-induced IP1 accumulation by measuring IP1 level at 100 nM measured after 1 hr by flourescence assay relative to control; format: functional, cell-based; parameters: scale not given: the % may be the effect or the level left
T2 sequence (whole entry): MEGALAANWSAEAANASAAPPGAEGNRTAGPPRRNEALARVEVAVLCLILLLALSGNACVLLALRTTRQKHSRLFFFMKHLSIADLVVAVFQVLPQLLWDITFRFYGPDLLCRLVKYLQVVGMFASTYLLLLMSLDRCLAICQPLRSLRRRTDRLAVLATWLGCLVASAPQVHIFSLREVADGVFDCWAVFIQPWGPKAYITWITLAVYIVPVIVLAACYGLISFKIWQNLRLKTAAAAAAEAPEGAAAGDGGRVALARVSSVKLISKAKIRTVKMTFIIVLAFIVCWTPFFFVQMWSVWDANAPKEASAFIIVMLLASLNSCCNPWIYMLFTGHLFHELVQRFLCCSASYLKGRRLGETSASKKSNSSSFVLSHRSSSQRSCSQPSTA

[7] = target: T1, Vasopressin V1a receptor; experiment: Antagonist activity at human vasopressin 1a receptor expressed in HEK293 cell membranes assessed as inhibition of AVP-induced IP1 accumulation by measuring IP1 level at 100 nM measured after 1 hr by fluorescence assay relative to control; format: functional, cell-based; parameters: scale not given: the % may be the effect or the level left
Target sequence in this assay (P37288 whole entry, looked up): as the sequence (P37288 whole entry, looked up) above

[8] = target: T3, Oxytocin receptor (Homo sapiens, UniProt P30559); experiment: Displacement of [3H]-oxytocin from human OTR expressed in HEK293 cell membranes after 90 mins by microbeta scintillation counting method
T3 sequence (P30559 whole entry): T2 sequence (whole entry)

[9] = target: T2, Oxytocin receptor (Homo sapiens); experiment: as §1, with “OTR” for “vasopressin 1a receptor”, “OT-induced” for “AVP-induced”, “OT” for “AVP”, “4.5” for “5.2”, “0.1%)” for “0.2%)”; format: functional; in short: as §2
[10] = target: T2, Oxytocin receptor (Homo sapiens); experiment: Antagonist activity at human OTR expressed in CHO cell membranes assessed as inhibition of OT-induced IP1 accumulation by measuring IP1 level at 10 uM measured after 1 hr by fluorescence assay relative to control; format: functional, cell-based; parameters: scale not given: the % may be the effect or the level left
[11] = target: T2, Oxytocin receptor (Homo sapiens); experiment: Antagonist activity at human OTR expressed in CHO cell membranes assessed as inhibition of OT-induced IP1 accumulation by measuring IP1 level at 100 nM measured after 1 hr by fluorescence assay relative to control; format: functional, cell-based; parameters: scale not given: the % may be the effect or the level left
[12] = target: T2, Oxytocin receptor (Homo sapiens); experiment: Agonist activity at human OTR expressed in CHO cell membranes assessed as induction of IP1 accumulation at 0.1 to 10 uM measured after 1 hr by fluorescence assay; format: functional, cell-based; in short: as §3
[13] = target: T1, Vasopressin V1a receptor; experiment: Agonist activity at human vasopressin 1a receptor expressed in CHO cell membranes assessed as increase in Ca2+ flux at 0.1 to 10 uM measured after 5 mins for every 2 secs by Ca5 dye based FLIPR assay; format: functional; in short: as §4
Target sequence in this assay (P37288 whole entry, looked up): as the sequence (P37288 whole entry, looked up) above

[14] = target: T2, Oxytocin receptor (Homo sapiens); experiment: Agonist activity at human OTR expressed in HEK293 cell membranes assessed as increase in Ca2+ flux at 0.1 to 10 uM measured after 5 mins for every 2 secs by Ca5 dye based FLIPR assay; format: functional; in short: as §4
[15] = target: T3, Oxytocin receptor; experiment: Antagonist activity at human OTR expressed in CHO cell membranes assessed as inhibition of OT-induced IP1 accumulation measured after 1 hr by fluorescence assay; format: functional, cell-based
[16] = target: T1, Vasopressin V1a receptor; experiment: Displacement of [3H]-vasopressin from human vasopressin 1a receptor expressed in HEK293 cell membranes after 90 mins by microbeta scintillation counting method
Target sequence in this assay (P37288 whole entry): as the sequence (P37288 whole entry, looked up) above

[17] = target: T1, Vasopressin V1a receptor; experiment: Antagonist activity at human vasopressin 1a receptor expressed in CHO cell membranes assessed as inhibition of AVP-induced IP1 accumulation by measuring IP1 level at 100 nM measured after 1 hr by fluorescence assay relative to control; format: functional, cell-based; parameters: scale not given: the % may be the effect or the level left
[18] = target: T1, Vasopressin V1a receptor; experiment: Agonist activity at human vasopressin 1a receptor expressed in CHO cell membranes assessed as induction of IP1 accumulation at 0.1 to 10 uM measured after 1 hr by fluorescence assay; format: functional, cell-based; in short: as §3
[19] = target: T1, Vasopressin V1a receptor; experiment: Antagonist activity at human vasopressin 1a receptor expressed in HEK293 cell membranes assessed as inhibition of AVP-induced IP1 accumulation measured after 1 hr by fluorescence assay; format: functional, cell-based
Target sequence in this assay (P37288 whole entry): as the sequence (P37288 whole entry, looked up) above

[20] = target: T1, Vasopressin V1a receptor; experiment: Antagonist activity at human vasopressin 1a receptor expressed in HEK293 cell membranes assessed as inhibition of AVP-induced IP1 accumulation by measuring IP1 level at 10 uM measured after 1 hr by fluorescence assay relative to control; format: functional, cell-based; parameters: scale not given: the % may be the effect or the level left
[21] = target: T2, Oxytocin receptor (Homo sapiens); experiment: Antagonist activity at human OTR expressed in HEK293 cell membranes assessed as inhibition of OT-induced IP1 accumulation by measuring IP1 level at 10 uM measured after 1 hr by fluorescence assay relative to control; format: functional, cell-based; parameters: scale not given: the % may be the effect or the level left
[22] = target: T2, Oxytocin receptor (Homo sapiens); experiment: Positive allosteric modulation of human OTR expressed in HEK293 cell membranes assessed as increase in OT-induced IP1 accumulation at 10 uM measured after 1 hr by fluorescence assay; format: functional, cell-based
In short: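 hOTR-transfected HEK cells treated with ~EC10 OT (3 nM) plus compound (10 μM) or vehicle (0.1% DMSO). IP1 measured and compared with OT plus vehicle. Mean ± S.E.M.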

[23] = target: T3, Oxytocin receptor; experiment: Antagonist activity at human OTR expressed in HEK293 cell membranes assessed as inhibition of OT-induced IP1 accumulation measured after 1 hr by fluorescence assay; format: functional, cell-based
[24] = target: T2, Oxytocin receptor (Homo sapiens); experiment: Agonist activity at human OTR expressed in CHO cell membranes assessed as increase in Ca2+ flux at 0.1 to 10 uM measured after 5 mins for every 2 secs by Ca5 dye based FLIPR assay; format: functional; in short: as §4
[25] = target: T2, Oxytocin receptor (Homo sapiens); experiment: Agonist activity at human OTR expressed in HEK293 cell membranes induction of IP1 accumulation at 0.1 to 10 uM measured after 1 hr by fluorescence assay; format: functional, cell-based; in short: as §3

%max [1] [%]	Activity [2] [%]	Activity [3]	Activity [4]	IC50 [5] [µM]	Activity [6] [%]	Activity [7] [%]	Ki [8] [µM]	%max [9] [%]	Activity [10] [%]	Activity [11] [%]	Activity [12]	Activity [13]	Activity [14]	IC50 [15] [µM]	Ki [16] [µM]	Activity [17] [%]	Activity [18]	IC50 [19] [µM]	Activity [20] [%]	Structure (SMILES)	further results
5.3	83.1	inactive	inactive	> 10	70.6	109	> 10	4.4	82.1	83.2	inactive	inactive	inactive	> 10	> 10	84.8	inactive	> 10	104	O=S(=O)(Nc1ccnn1-c1ccccn1)c1ccc(C(F)(F)F)cc1	Activity [21]: 65.5%; Activity [22]: inactive; IC50 ([23]; read-out: pIC50 (converted)): > 10 µM; Activity [24]: inactive
5.1	79.3	inactive	inactive	> 10	98.3	84.7	> 10	4.4	79.5	85.5	inactive	inactive	inactive	> 10	> 10	86.5	inactive	> 10	77.9	Cn1nccc1NS(=O)(=O)c1ccc(C(F)(F)F)cc1	Activity [25]: inactive; Activity [21]: 90.4%; Activity [22]: inactive; IC50 ([23]; read-out: pIC50 (converted)): > 10 µM; Activity [24]: inactive
5	105	inactive	inactive	> 10	82.5	112	> 10	4	94.7	90.5	inactive	inactive	inactive	> 10	> 10	100	inactive	> 10	105	Cn1nccc1NS(=O)(=O)c1ccc(Cl)cc1	Activity [25]: inactive; Activity [21]: 72.5%; Activity [22]: inactive; IC50 ([23]; read-out: pIC50 (converted)): > 10 µM; Activity [24]: inactive
5.3	116	inactive	inactive	> 10	89.5	85.9	> 10	4.5	71.1	83.9	inactive	inactive	inactive	> 10	> 10	103	inactive	> 10	80.2	O=S(=O)(Nc1ccnn1-c1ccccn1)c1ccc(Cl)cc1	Activity [21]: 78.1%; Activity [22]: inactive; IC50 ([23]; read-out: pIC50 (converted)): > 10 µM; Activity [24]: inactive
–	–	–	–	–	–	–	–	–	–	–	–	–	–	–	–	–	–	–	–	CCOc1ccc(C[C@H]2NC(=O)CCSSC[C@@H](C(=O)N3CCC[C@H]3C(=O)N[C@@H](CCCN)C(=O)NCC(N)=O)NC(=O)[C@H](CC(N)=O)NC(=O)[C@H]([C@@H](C)O)NC(=O)[C@H]([C@@H](C)CC)NC2=O)cc1 [ATOSIBAN] ([Mpa][dY](Et)ITNCP[Orn]G-NH2; disulfide 1-6)	IC50 ([23]; read-out: IC50): 0.372 µM
